HSP90 refold inh – blocks HSP90-mediated luciferase refolding in reticulocyte lysate; Rabbit reticulocyte lysate, luciferase refolding luminescence, 3 h; inhibition, % at 5.6 µM; 290,000 tested, 0.91% active; AID 1789;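 active means inhibition above the screen-wide mean plus 3 SD, computed separately per campaign, cut at about 16% in these data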;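 further: inhibitors lower the luminescence because luciferase stays unfolded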
HCV core dimer – HCV core protein dimerization inhibition. 300,000 tested, 0.33% active. AID 1899. inhibition, % at 5 µM. TR-FRET GST/Flag-core106 dimerization, 1536-well;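 active means inhibition above the mean of all tested compounds plus 3 SD, set per screening campaign, cut at about 45% in these data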
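System – GST-tagged and Flag-tagged HCV core protein residues 1-106 · Repeats – one well for each compound · Technique – TR-FRET 671 and 617 nm emission · Doses – one concentration, 5 µM, in 0.5% DMSO · Times – 4 h, 22.5 °C incubation · Also added – Eu donor and XL665 acceptor anti-tag antibodies · Measure – percent inhibition of core106 dimerization signal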
NS3 helicase inh – blocks Hepatitis C virus NS3 helicase unwinding; NS3 helicase DNA unwinding, Cy5 molecular beacon fluorescence; inhibition, % at 10.9 µM; 290,000 tested, 0.56% active; AID 1800;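 active means inhibition above the mean of all tested compounds plus 3 SD, set per campaign, cut at about 35% in these data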
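test system = hepatitis C virus NS3 helicase domain fragment enzyme | reagent = annealed dual-labelled DNA beacon duplex, ATP-started | times = 1 h at 25 °C | detection = Cy5 fluorescence, 0 and 60 min reads | read-out basis = percent inhibition from t60/t0 fluorescence ratio | control set = DMSO and thioflavine S | replication = one well per compound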
DNA FID counter – displaces DNA intercalator in HCV helicase counter-screen; DNA fluorescent intercalator displacement, fluorescence; inhibition, % at 7.9 µM; 290,000 tested, 0.17% active; AID 1845; in the data active means inhibition above about 37%;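 further: higher means more ethidium bromide displaced from hairpin DNA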
HSF1 activator – increases HSF-1 driven luciferase reporter signal; NIH3T3-HGL HSF-1 luciferase reporter, MG132, 8 h; 100% = twice DMSO control signal; activation, % at 9 µM; 300,000 tested, 1.7% active; AID 504408;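 active means mean replicate activation of at least 50% with a set share of replicates each reaching 50%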
HSF1 inhib – HSF1 inhibition | NIH3T3-HGL HSE-luciferase, MG132-induced, luminescence 8 h; stronger effect = lower value | activity change, negative = inhibition, % at 7.5 µM (by protocol) | 300,000 tested, 0.77% active;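 active means more than half of replicate wells show activity change below -50%, luminescence cut by over half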;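 further: luciferase reports HSF-1 transcriptional activity via heat shock element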
HSP90 confirm – confirmation of HSP90 inhibitors. shares compounds with HSP90 refold inh. 2,300 tested, 64% active. rabbit reticulocyte lysate, luciferase refolding luminescence, 3 h. inhibition, % at 5.9 µM; in the data active means inhibition above about 18%
luciferase ctr – firefly luciferase inhibition, HSP90 counter-screen; shares compounds with HSP90 refold inh; purified native firefly luciferase, luminescence; inhibition, % at 5.9 µM; 2,300 tested, 48% active; AID 1847;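 active means inhibition above the mean inhibition of all tested sample wells plus 3 SD, cut at about 10% in these data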
Target sequence (P08659 whole entry, looked up): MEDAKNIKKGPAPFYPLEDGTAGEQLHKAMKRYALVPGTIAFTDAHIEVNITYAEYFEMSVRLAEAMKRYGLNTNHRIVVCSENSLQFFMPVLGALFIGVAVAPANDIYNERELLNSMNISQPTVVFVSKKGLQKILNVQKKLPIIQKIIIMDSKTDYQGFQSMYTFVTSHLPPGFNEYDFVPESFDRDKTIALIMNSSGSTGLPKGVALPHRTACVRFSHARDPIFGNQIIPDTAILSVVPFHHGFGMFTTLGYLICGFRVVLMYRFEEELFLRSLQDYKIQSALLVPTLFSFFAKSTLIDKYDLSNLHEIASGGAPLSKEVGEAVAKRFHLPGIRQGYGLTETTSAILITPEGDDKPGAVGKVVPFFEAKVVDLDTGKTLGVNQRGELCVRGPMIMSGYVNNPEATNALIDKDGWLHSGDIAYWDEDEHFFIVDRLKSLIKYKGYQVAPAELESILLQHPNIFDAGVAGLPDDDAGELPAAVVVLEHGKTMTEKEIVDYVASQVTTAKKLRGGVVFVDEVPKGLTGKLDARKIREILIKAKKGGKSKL
Each line names hits and unclear results; the compound was inactive in the other large screens (follow-up assays come after a bar, where shown). Most compounds without a hit are left out; they make up all but 3.9% or so of the library.

CC(C)=CC[N+]1(C)CCCCC1	none
Cc1ccc(C(=O)CSc2cnc3ccccc3n2)cc1C	HSP90 refold inh 37 | HSP90 confirm 47 | luciferase ctr 29
c1csc(-c2nc(CN3CCSCC3)cs2)c1	HSP90 refold inh 27 | HSP90 confirm 55 | luciferase ctr 31
c1c2c(cc3sc(N4CCOCC4)nc13)OCCO2	HSP90 refold inh 62.2 | HSP90 confirm 85.1 | luciferase ctr 77.7
O=C(COC(=O)c1nsc(Cl)c1Cl)NC1CCCC1	HSP90 refold inh 23 | HSP90 confirm inactive | luciferase ctr inactive
CCOc1cc(NS(=O)(=O)c2ccc(Cl)cc2)c(OCC)cc1NC(=O)CC(C)C	none
O=C(CSc1nnc(CNC(=O)c2ccccc2)o1)NCc1ccc(F)cc1	none
CN(Cc1cccc(-n2cccn2)c1)C(=O)CCc1nnc(C2CCCCC2)o1	none
CCCOc1ccccc1NC(=O)/C=C/C(N)=O	none
CCNC(=O)NC(=O)C(C)OC(=O)CCS(=O)(=O)c1ccc(C)cc1 (stereo unspecified)	none
Cc1ccc2[nH]c(=O)c(CN(Cc3ccco3)C(=O)CN3CCCC(C)C3)cc2c1 (stereo unspecified)	none
CCCCCCCCc1nnc(N)s1	none
O=C(COC(=O)c1ccccc1[N+](=O)[O-])c1ccc(C2CCCCC2)cc1	HSP90 refold inh 51 | HSP90 confirm 63 | luciferase ctr 79
CCCn1c(COc2ccc(C(=O)O)cc2)nc2ccccc21	none
O=C(O)c1ccc(COc2ccc3c4c(c(=O)oc3c2)CCC4)o1	HSP90 refold inh 78 | HSP90 confirm 79 | luciferase ctr 34
CC/C(=N\Nc1nncc2ccccc12)c1ccc(F)cc1	HSP90 refold inh 17 | HSP90 confirm inactive | luciferase ctr inactive
Cc1ccccc1C(=O)O/N=C(\N)c1ccccc1	HSP90 refold inh 23.7 | HSP90 confirm 49.0 | luciferase ctr 76.9
Cc1cc(O)c(N)c(C)c1Cl	HSP90 refold inh 43.0 | HSP90 confirm 80.6 | luciferase ctr inactive
CNS(=O)(=O)c1cccc(C(=O)OCCCOC(=O)c2cccc(S(=O)(=O)NC)c2)c1	none (no result: HCV core dimer)
COCC(C)N=C1NN=C(c2cc(C)n(Cc3ccccc3Cl)c2C)CS1 (stereo unspecified)	HSP90 refold inh 34.2 | HSP90 confirm 64.7 | luciferase ctr 54.8
COCCNC(=S)NNc1cccc(C(=O)O)c1	HSP90 refold inh 18 | HSP90 confirm inactive | luciferase ctr inactive
Cn1c(=NC(=O)c2ccc(S(=O)(=O)N3CCCc4ccccc43)cc2)sc2cc(S(C)(=O)=O)ccc21	none
COc1ccc(C(=O)O/N=C(\N)c2ccccn2)cc1	HSP90 refold inh 80, HSF1 inhib -75 | HSP90 confirm 86 | luciferase ctr 92
CCc1ccc2oc(-c3cccc(N)c3)nc2c1	HSP90 refold inh 18.1 | HSP90 confirm 59.7 | luciferase ctr 57.7
COc1ccc(-c2nc(CS(=O)CC(=O)NCc3ccco3)c(C)o2)cc1 (stereo unspecified)	none
CN(C)c1cccc(C(=O)Nc2nc3ccccc3[nH]2)c1	HSP90 refold inh 25.5 | HSP90 confirm 56.2 | luciferase ctr 39.4
Cc1ccc(C(=O)CSc2ncnc3ccccc23)o1	none
Nc1ccc(-c2nc3ccc(C(=O)O)cc3s2)cc1	HSP90 refold inh 99.6 | HSP90 confirm 100.8 | luciferase ctr 91.9
COC(=O)c1ccc(COc2ccc3c(C)c(C)c(=O)oc3c2)o1	HSP90 refold inh 18 | HSP90 confirm 76 | luciferase ctr inactive
C=CCn1c(SCc2ccc(F)cc2)nnc1-c1sc2nc(C)cc(C)c2c1N	none
COc1cc(/C=N/NS(=O)(=O)c2ccc(C)cc2)ccc1OCc1ccc(C(=O)O)cc1	HSP90 refold inh 65.5, HSF1 inhib -75.4 | HSP90 confirm inactive | luciferase ctr inactive

From PubChem
